Experimental data from ChEMBL document CHEMBL1157704, “Potent activity against K562 cells by polyamide-seco-CBI conjugates targeting histone H4 genes” (Bioorg Med Chem, 2010).
Active and inactive are the calls of the source.

Assays:
K562 [1] = test: Effect on HIST1H3J gene expression in human K562 cells assessed as change in mRNA transcript expression at 10 nM after 48 hrs by DNA microarray analysis relative to control; type: functional
How it was run: (§1)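 Transcripts were profiled on Affymetrix GeneChip Human Gene 1.0 ST arrays in K562 cells treated at 10 nM. Treated cells were collected at 6, 12, 24 and 48 h; untreated controls were collected at 48 h. Transcripts changed at least twofold versus control were scored.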

K562 [2] = test: Effect on HIST1H3B gene expression in human K562 cells assessed as change in mRNA transcript expression at 10 nM after 48 hrs by DNA microarray analysis relative to control; type: functional; how it was run: as §1
K562 [3] = test: Induction of apoptosis in human K562 cells assessed as viable cells at 125 nM after 48 hrs by annexin-V FITC and propidium iodide staining-based FACS analysis; type: functional; conditions: K562, 48 h, read-out: Activity
How it was run: (§2)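 K562 cells were exposed to conjugate in culture medium for 48 h, then stained with annexin V-FITC plus propidium iodide. Cell populations were quantified by flow cytometry.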

[4] = system: histone H4c gene fragment DNA (human); test: Binding affinity to 5'-ACGCCA-3' sequence of 223 bp human histone H4c gene fragment DNA assessed as DNA alkylating activity at 5 to 100 nM after 15 hrs by PAGE
K562 [5] = test: Effect on GTDC1 gene expression in human K562 cells assessed as change in mRNA transcript expression at 10 nM after 48 hrs by DNA microarray analysis relative to control; type: functional; how it was run: as §1
K562 [6] = test: Induction of apoptosis in human K562 cells assessed as non-viable necrotic cells at 250 nM after 48 hrs by annexin-V FITC and propidium iodide staining-based FACS analysis; type: functional
How it was run: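 Treated K562 cells […] stained with Annexin V-FITC/propidium iodide. Apoptosis was scored by two-dimensional flow cytometry at a core FACS facility.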

K562 [7] = test: Effect on HIST1H2B gene expression in human K562 cells assessed as change in mRNA transcript expression at 10 nM after 48 hrs by DNA microarray analysis relative to control; type: functional; how it was run: as §1
K562 [8] = test: Effect on FERMT2 gene expression in human K562 cells assessed as change in mRNA transcript expression at 10 nM after 48 hrs by DNA microarray analysis relative to control; type: functional; how it was run: as §1
K562 [9] = test: Effect on ANKRD20B gene expression in human K562 cells assessed as change in mRNA transcript expression at 10 nM after 48 hrs by DNA microarray analysis relative to control; type: functional; how it was run: as §1
K562 [10] = test: Effect on S100A4 gene expression in human K562 cells assessed as change in mRNA transcript expression at 10 nM after 48 hrs by DNA microarray analysis relative to control; type: functional
How it was run: (§3)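 K562 CML cells (b3a2 Bcr-Abl) in standard ATCC-recommended culture, exposed once to 10 nM conjugate and harvested at 48 h. Untreated controls were also collected at 48 h. Transcripts were profiled on Human Gene 1.0 ST whole-genome oligonucleotide arrays, and each treated level was expressed relative to the untreated control, with a cutoff of at least twofold change.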

K562 [11] = test: Effect on CD52 gene expression in human K562 cells assessed as change in mRNA transcript expression at 10 nM after 48 hrs by DNA microarray analysis relative to control; type: functional; how it was run: as §1
K562 [12] = test: Effect on GPR56 gene expression in human K562 cells assessed as change in mRNA transcript expression at 10 nM after 48 hrs by DNA microarray analysis relative to control; type: functional; how it was run: as §1
K562 [13] = test: Effect on CD226 gene expression in human K562 cells assessed as change in mRNA transcript expression at 10 nM after 48 hrs by DNA microarray analysis relative to control; type: functional; how it was run: as §1
K562 [14] = test: Effect on HIST1H4H gene expression in human K562 cells assessed as down-regulation of mRNA transcript expression at 10 nM after 48 hrs by DNA microarray analysis relative to control; type: functional; how it was run: as §3
K562 [15] = test: Effect on NTS gene expression in human K562 cells assessed as change in mRNA transcript expression at 10 nM after 48 hrs by DNA microarray analysis relative to control; type: functional; how it was run: as §3
K562 [16] = test: Effect on SLC7A8 gene expression in human K562 cells assessed as change in mRNA transcript expression at 10 nM after 48 hrs by DNA microarray analysis relative to control; type: functional; how it was run: as §3
K562 [17] = test: Effect on STAG1 gene expression in human K562 cells assessed as change in mRNA transcript expression at 10 nM after 48 hrs by DNA microarray analysis relative to control; type: functional; how it was run: as §3
K562 [18] = test: Effect on TXNIP gene expression in human K562 cells assessed as change in mRNA transcript expression at 10 nM after 48 hrs by DNA microarray analysis relative to control; type: functional
How it was run: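 K562 CML cells (b3a2 Bcr-Abl) kept under standard culture conditions were exposed to 10 nM conjugate and harvested at 6, 12, 24 and 48 h. Untreated controls were harvested at 48 h. Whole-transcript oligonucleotide microarray profiling was done, and changes of at least twofold versus control were scored.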

K562 [19] = test: Effect on HIST1H2A gene expression in human K562 cells assessed as change in mRNA transcript expression at 10 nM after 48 hrs by DNA microarray analysis relative to control; type: functional; how it was run: as §1
K562 [20] = test: Effect on MYL4 gene expression in human K562 cells assessed as change in mRNA transcript expression at 10 nM after 48 hrs by DNA microarray analysis relative to control; type: functional; how it was run: as §3
K562 [21] = test: Effect on SUPT3H gene expression in human K562 cells assessed as change in mRNA transcript expression at 10 nM after 48 hrs by DNA microarray analysis relative to control; type: functional; how it was run: as §3
K562 [22] = test: Cell cycle arrest in human K562 cells assessed as increase in accumulation at G2/M phase at 125 to 250 nM after 48 hrs propidium iodide staining-based FACS analysis; type: functional
How it was run: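 K562 cells, from ATCC and kept under ATCC-recommended conditions, were treated for 48 h and pelleted at 200g for 5 min. They were resuspended in PBS, fixed with prechilled 70% ethanol and stained with propidium iodide at 50 µg/mL. DNA content was read by flow cytometry to assign the G0–G1, S and G2–M fractions; sub-2C DNA content was taken as apoptosis.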

K562 [23] = test: Effect on HIST1H4J gene expression in human K562 cells assessed as down-regulation of mRNA transcript expression at 10 nM after 48 hrs by DNA microarray analysis relative to control; type: functional; how it was run: as §3
K562 [24] = test: Induction of apoptosis in human K562 cells assessed as early apoptotic cells at 125 nM after 48 hrs by annexin-V FITC and propidium iodide staining-based FACS analysis; type: functional; how it was run: as §2
K562 [25] = test: Effect on PSMB6 gene expression in human K562 cells assessed as change in mRNA transcript expression at 10 nM after 48 hrs by DNA microarray analysis relative to control; type: functional; how it was run: as §3
K562 [26] = test: Effect on EGR1 gene expression in human K562 cells assessed as change in mRNA transcript expression at 10 nM after 48 hrs by DNA microarray analysis relative to control; type: functional; how it was run: as §1
K562 [27] = test: Effect on RHCE/RHD gene expression in human K562 cells assessed as change in mRNA transcript expression at 10 nM after 48 hrs by DNA microarray analysis relative to control; type: functional; how it was run: as §3

## CC(=O)Nc1cn(C)c(C(=O)Nc2cn(C)c(C(=O)NCCC(=O)Nc3cn(C)c(C(=O)NCCCC(=O)Nc4cc(C(=O)Nc5cn(C)c(C(=O)Nc6ccc7[nH]c(C(=O)N8CC(CCl)c9c8cc(O)c8ccccc98)cc7c6)n5)n(C)c4)n3)n2)n1 (configuration not stated)
K562 [1]
  fold change (FC): >=2
K562 [2]
  fold change (FC): >=2
K562 [3]
  viability at 0.125 µM: 80.3%
[4]
  Activity: Active
K562 [5]
  fold change (FC): >=2
K562 [6]
  Activity: 2.58%
K562 [7]
  fold change (FC): >=2
K562 [8]
  fold change (FC): >=2
K562 [9]
  fold change (FC): >=2
K562 [10]
  fold change (FC): >=2
K562 [11]
  fold change (FC): >=2
K562 [12]
  fold change (FC): >=2
K562 [13]
  fold change (FC): >=2
K562 [14]
  fold change (FC): 2.11
K562 [15]
  fold change (FC): >=2
K562 [16]
  fold change (FC): >=2
K562 [17]
  fold change (FC): >=2
K562 [18]
  fold change (FC): >=2
K562 [19]
  fold change (FC): >=2
K562 [20]
  fold change (FC): >=2
K562 [21]
  fold change (FC): >=2
K562 [22]
  Activity: Active
K562 [23]
  fold change (FC): 2.61
K562 [24]
  Activity: 8.41%
K562 [25]
  fold change (FC): >=2
K562 [26]
  fold change (FC): >=2
K562 [27]
  fold change (FC): >=2
